Test system: HEK-293T
Assay: Multiplex assay against HEK293T
Type: toxicity, cell-based
Details: human
Summary of the method: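 Cells stained live at seeding with Hoechst33342, BioTracker Green Microtubule Cytoskeleton Dye, MitoTracker Red and Annexin V Alexa Fluor 680 were imaged on a CQ1 microscope at 37°C and 5% CO2 after compound addition. Their classification by CellPathfinder machine-learning gating ran from Hoechst high-intensity objects versus normal cells, to healthy, pyknosed or fragmented nuclei among normal cells, to mitotic or apoptotic among pyknosed cells. Tubulin, mitochondrial-mass and membrane-permeability phenotypes are per cents of healthy-nucleus cells.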

[1] = 12 h, 1 µM, compound concentration 1 uM, replicate 1
[2] = 12 h, 1 µM, compound concentration 1 uM, replicate 2
[3] = 12 h, 10 µM, compound concentration 10 uM, replicate 1
[4] = 12 h, 10 µM, compound concentration 10 uM, replicate 2
[5] = 24 h, 1 µM, compound concentration 1 uM, replicate 1
[6] = 24 h, 1 µM, compound concentration 1 uM, replicate 2
[7] = 24 h, 10 µM, compound concentration 10 uM, replicate 1
[8] = 24 h, 10 µM, compound concentration 10 uM, replicate 2
[9] = 48 h, 1 µM, compound concentration 1 uM, replicate 1
[10] = 48 h, 1 µM, compound concentration 1 uM, replicate 2
[11] = 48 h, 10 µM, compound concentration 10 uM, replicate 1
[12] = 48 h, 10 µM, compound concentration 10 uM, replicate 2

Compound: CN1CCN(c2ccc(Nc3c4ccccc4nc4ccccc34)cc2)CC1.Cl.Cl.O
- Population Apoptotic (%) [1]: 42%
- Population Fragmented Nuclei (%) [1]: 7%
- Population Healthy Nuclei (%) [1]: 81%
- Population Hoechst High Intensity Objects (%) [1]: 3%
- Population Membrane Permeable-Phenotype (%) [1]: 0%
- Population Mitochondria Different-Phenotype (%) [1]: 50%
- Population Mitotic Cells (%) [1]: 57%
- Population Normal (%) [1]: 96%
- Population Pyknosed Nuclei (%) [1]: 11%
- Population Tubulin-Different-Phenotype (%) [1]: 28%
- Total Cell Count [1]: 411
- Population Apoptotic (%) [2]: 55%
- Population Fragmented Nuclei (%) [2]: 4%
- Population Healthy Nuclei (%) [2]: 90%
- Population Hoechst High Intensity Objects (%) [2]: 1%
- Population Mitochondria Different-Phenotype (%) [2]: 59%
- Population Mitotic Cells (%) [2]: 45%
- Population Normal (%) [2]: 98%
- Population Pyknosed Nuclei (%) [2]: 5%
- Population Tubulin-Different-Phenotype (%) [2]: 20%
- Total Cell Count [2]: 364
- Population Apoptotic (%) [3]: 100%
- Population Fragmented Nuclei (%) [3]: 24%
- Population Healthy Nuclei (%) [3]: 74%
- Population Hoechst High Intensity Objects (%) [3]: 1%
- Population Membrane Permeable-Phenotype (%) [3]: 0%
- Population Mitochondria Different-Phenotype (%) [3]: 99%
- Population Mitotic Cells (%) [3]: 0%
- Population Normal (%) [3]: 98%
- Population Pyknosed Nuclei (%) [3]: 1%
- Population Tubulin-Different-Phenotype (%) [3]: 97%
- Total Cell Count [3]: 234
- Population Fragmented Nuclei (%) [4]: 40%
- Population Healthy Nuclei (%) [4]: 58%
- Population Hoechst High Intensity Objects (%) [4]: 0%
- Population Mitochondria Different-Phenotype (%) [4]: 100%
- Population Normal (%) [4]: 99%
- Population Tubulin-Different-Phenotype (%) [4]: 92%
- Total Cell Count [4]: 194
- Population Apoptotic (%) [5]: 42%
- Population Fragmented Nuclei (%) [5]: 9%
- Population Healthy Nuclei (%) [5]: 84%
- Population Hoechst High Intensity Objects (%) [5]: 2%
- Population Membrane Permeable-Phenotype (%) [5]: 0%
- Population Mitochondria Different-Phenotype (%) [5]: 40%
- Population Mitotic Cells (%) [5]: 57%
- Population Normal (%) [5]: 97%
- Population Pyknosed Nuclei (%) [5]: 5%
- Population Tubulin-Different-Phenotype (%) [5]: 14%
- Total Cell Count [5]: 455
- Population Apoptotic (%) [6]: 46%
- Population Healthy Nuclei (%) [6]: 86%
- Population Hoechst High Intensity Objects (%) [6]: 0%
- Population Mitochondria Different-Phenotype (%) [6]: 44%
- Population Mitotic Cells (%) [6]: 53%
- Population Normal (%) [6]: 99%
- Population Pyknosed Nuclei (%) [6]: 4%
- Population Tubulin-Different-Phenotype (%) [6]: 12%
- Total Cell Count [6]: 362
- Population Apoptotic (%) [7]: 100%
- Population Fragmented Nuclei (%) [7]: 28%
- Population Healthy Nuclei (%) [7]: 69%
- Population Hoechst High Intensity Objects (%) [7]: 2%
- Population Membrane Permeable-Phenotype (%) [7]: 0%
- Population Mitochondria Different-Phenotype (%) [7]: 100%
- Population Mitotic Cells (%) [7]: 0%
- Population Normal (%) [7]: 97%
- Population Pyknosed Nuclei (%) [7]: 2%
- Population Tubulin-Different-Phenotype (%) [7]: 92%
- Total Cell Count [7]: 247
- Population Fragmented Nuclei (%) [8]: 45%
- Population Healthy Nuclei (%) [8]: 53%
- Population Hoechst High Intensity Objects (%) [8]: 0%
- Population Normal (%) [8]: 99%
- Population Pyknosed Nuclei (%) [8]: 0%
- Population Tubulin-Different-Phenotype (%) [8]: 91%
- Total Cell Count [8]: 206
- Population Apoptotic (%) [9]: 45%
- Population Fragmented Nuclei (%) [9]: 11%
- Population Healthy Nuclei (%) [9]: 82%
- Population Hoechst High Intensity Objects (%) [9]: 3%
- Population Membrane Permeable-Phenotype (%) [9]: 0%
- Population Mitochondria Different-Phenotype (%) [9]: 30%
- Population Mitotic Cells (%) [9]: 54%
- Population Normal (%) [9]: 96%
- Population Pyknosed Nuclei (%) [9]: 6%
- Population Tubulin-Different-Phenotype (%) [9]: 16%
- Total Cell Count [9]: 581
- Population Apoptotic (%) [10]: 60%
- Population Fragmented Nuclei (%) [10]: 10%
- Population Healthy Nuclei (%) [10]: 85%
- Population Hoechst High Intensity Objects (%) [10]: 1%
- Population Mitochondria Different-Phenotype (%) [10]: 36%
- Population Mitotic Cells (%) [10]: 40%
- Population Normal (%) [10]: 98%
- Population Pyknosed Nuclei (%) [10]: 3%
- Population Tubulin-Different-Phenotype (%) [10]: 12%
- Total Cell Count [10]: 411
- Population Apoptotic (%) [11]: 100%
- Population Fragmented Nuclei (%) [11]: 34%
- Population Healthy Nuclei (%) [11]: 56%
- Population Hoechst High Intensity Objects (%) [11]: 11%
- Population Membrane Permeable-Phenotype (%) [11]: 0%
- Population Mitochondria Different-Phenotype (%) [11]: 100%
- Population Mitotic Cells (%) [11]: 0%
- Population Normal (%) [11]: 88%
- Population Pyknosed Nuclei (%) [11]: 9%
- Population Tubulin-Different-Phenotype (%) [11]: 88%
- Total Cell Count [11]: 318
- Population Apoptotic (%) [12]: 66%
- Population Fragmented Nuclei (%) [12]: 52%
- Population Healthy Nuclei (%) [12]: 46%
- Population Hoechst High Intensity Objects (%) [12]: 5%
- Population Mitochondria Different-Phenotype (%) [12]: 99%
- Population Mitotic Cells (%) [12]: 33%
- Population Normal (%) [12]: 94%
- Population Pyknosed Nuclei (%) [12]: 1%
- Population Tubulin-Different-Phenotype (%) [12]: 89%
- Total Cell Count [12]: 272
